Experiment [1] is filed under the species Cavia porcellus. The experiment can be described thus: Stimulation of [3H]phosphatidylinositol turnover in synaptoneurosomes at a concentration of 100 uM. Type of experiment: functional. In short, it runs like this:
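Nonfiltered guinea pig cortical synaptoneurosomes prelabeled 60 min at 37 °C with 1 μM [3H]inositol in Krebs–Henseleit buffer under O2/CO2 (95:5). Washed, resuspended with 10 mM LiCl (~1 mg protein/tube). Agonist at 100 μM, 90 min at 37 °C. Stopped by centrifugation, TCA extraction; [3H]inositol phosphates measured in supernatant.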

The species entered for experiment [2] is Cavia porcellus. The experiment can be described thus: Compound was evaluated for its agonist potency by measurement of potentiation of 2-chloroadenosine stimulation of cyclic AMP accumulation in guinea pig cerebral cortical synaptoneurosomal preparations. The format is functional.
The species named for experiment [3] is Cavia porcellus. Put plainly: Compound was evaluated for its agonist potency by measurement of contraction of guinea pig aortic strips. Type of experiment: functional. To be noted: Aorta. A digest of the protocol: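 Cumulative concentration-response, 3–200 μM in 2–3-fold steps. Isometric tension recorded; EC50 = concentration giving half of maximal contraction to supramaximal (-)-NE (30–50 μM), measured before and after each curve.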

Experiment [4] is described as follows: Compound was tested for its ability to displace [3H]WB-4101 form alpha-1 adrenergic receptor site in guinea pig cerebral cortical membranes. Details: species or system Cavia porcellus. A digest of the protocol: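 Guinea pig (male Hartley) cerebral cortex membranes in 50 mM Tris-HCl pH 7.4, ~0.9–1.2 mg protein/mL. […] Ki from IC50 by Cheng-Prusoff; 3–5 experiments or one in triplicate.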

Experiment [5] is described as follows: Compound was tested for its ability to displace [3H]-prazosin form alpha-1 adrenergic receptor site in guinea pig cerebral cortical membranes. Details: species or system Cavia porcellus. In short, it runs like this:
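Guinea pig (male Hartley) cerebral cortex membranes, homogenised and washed in 50 mM Tris-HCl pH 7.4, ~0.9–1.2 mg protein/mL. 0.5 nM [3H]prazosin (Kd 0.5 nM), 30 min at 30 °C; nonspecific with 10 μM phentolamine. Ki from IC50 by Cheng-Prusoff; 3–5 experiments or one in triplicate.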

Experiment [6] has as its target T1, Adrenergic receptor alpha-2 (Homo sapiens, UniProt P08913+P18825+P18089).
T1 sequence (P08913 whole entry): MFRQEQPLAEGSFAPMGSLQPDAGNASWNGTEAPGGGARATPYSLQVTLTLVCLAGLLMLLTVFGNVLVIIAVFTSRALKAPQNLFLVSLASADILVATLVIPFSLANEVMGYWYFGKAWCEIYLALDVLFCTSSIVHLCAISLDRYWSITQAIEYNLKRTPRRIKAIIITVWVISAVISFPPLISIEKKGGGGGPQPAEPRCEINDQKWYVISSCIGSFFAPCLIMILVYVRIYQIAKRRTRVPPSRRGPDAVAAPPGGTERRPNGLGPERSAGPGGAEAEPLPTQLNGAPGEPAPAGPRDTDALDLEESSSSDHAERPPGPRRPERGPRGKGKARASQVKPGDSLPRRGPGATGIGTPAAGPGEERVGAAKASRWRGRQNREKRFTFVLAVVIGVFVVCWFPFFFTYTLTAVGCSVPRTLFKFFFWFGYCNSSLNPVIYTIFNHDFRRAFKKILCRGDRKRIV
T1 sequence (P18825 whole entry): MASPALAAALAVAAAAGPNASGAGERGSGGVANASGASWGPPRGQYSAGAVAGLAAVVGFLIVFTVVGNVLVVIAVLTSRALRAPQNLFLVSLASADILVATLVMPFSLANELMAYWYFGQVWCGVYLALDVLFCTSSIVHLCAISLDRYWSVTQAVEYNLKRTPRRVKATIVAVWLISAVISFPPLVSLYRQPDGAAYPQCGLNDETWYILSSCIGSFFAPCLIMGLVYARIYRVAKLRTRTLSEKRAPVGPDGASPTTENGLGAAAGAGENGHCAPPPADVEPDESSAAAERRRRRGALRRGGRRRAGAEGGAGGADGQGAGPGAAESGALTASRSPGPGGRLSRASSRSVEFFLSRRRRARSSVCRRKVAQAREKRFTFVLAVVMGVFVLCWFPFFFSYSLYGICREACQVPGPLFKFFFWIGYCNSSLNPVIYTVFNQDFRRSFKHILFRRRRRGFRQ
T1 sequence (P18089 whole entry): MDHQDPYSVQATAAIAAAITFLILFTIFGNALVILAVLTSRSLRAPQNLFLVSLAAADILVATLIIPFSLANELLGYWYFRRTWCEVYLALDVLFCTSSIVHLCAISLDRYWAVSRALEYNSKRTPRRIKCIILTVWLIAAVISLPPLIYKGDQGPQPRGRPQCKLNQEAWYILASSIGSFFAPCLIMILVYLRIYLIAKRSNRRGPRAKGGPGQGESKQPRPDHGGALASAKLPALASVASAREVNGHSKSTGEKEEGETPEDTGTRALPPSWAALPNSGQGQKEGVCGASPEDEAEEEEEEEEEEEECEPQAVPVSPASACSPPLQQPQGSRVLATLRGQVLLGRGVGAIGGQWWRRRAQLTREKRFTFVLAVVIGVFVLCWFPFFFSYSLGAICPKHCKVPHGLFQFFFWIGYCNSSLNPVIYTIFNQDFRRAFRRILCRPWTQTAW
The experiment can be described thus: (§1) Compound was tested for its ability to displace [3H]clonidine form alpha-2 adrenergic receptor site in guinea pig cerebral cortical membranes. Details: species or system Cavia porcellus. To be noted: target entry is the homologue from another species. In short, it runs like this: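 Guinea pig (male Hartley) cerebral cortex membranes in 50 mM Tris-HCl pH 7.4. […] Ki from IC50 by Cheng-Prusoff; 3–5 experiments or one in triplicate.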

Experiment [7] deals with T1, Adrenergic receptor alpha-2. The experiment is described as §1. Further details: species or system Cavia porcellus. To be noted: target entry is the homologue from another species. In short, it runs like this: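 Guinea pig (male Hartley) cerebral cortex membranes in 50 mM Tris-HCl pH 7.4. Ki from IC50 by Cheng-Prusoff; 3–5 experiments or one in triplicate.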
The source holds these as a separate data set.

This is an account of results in ChEMBL document CHEMBL1123239, “Synthesis and adrenergic activity of ring-fluorinated phenylephrines” (J Med Chem, 1986).

Molecules are shown by their SMILES. pEC50, pKi: −log10 of the molar value.

On to `CNC[C@H](O)c1cccc(O)c1` [PHENYLEPHRINE], for which the Control in the experiment listed under Cavia porcellus [1] came to 161%. The pEC50 (commonly the EC50 on a negative log10 scale, so that one unit is a factor of ten) is 4.59 in the experiment listed under Cavia porcellus [2] and 4.57 in the experiment listed under Cavia porcellus [3]. Also, the negative logarithm of the Ki (pKi) – broadly, −log10 of the Ki, conventionally taken in molar units – in experiment [4] was 5.60.

Consider `CNCC(O)c1ccc(F)c(O)c1` (racemic), for which the figures for the pKi in experiment [5] and in experiment [4] were 5.00 and 5.43, respectively. The compound further came in with a Control in the experiment filed under Cavia porcellus [1] of 136%. In experiment [6], the inhibition constant Ki (in general, the equilibrium dissociation constant of an inhibitor or competing ligand from its target) was 1 µM. For the same compound, the pEC50 is 4.46 in the experiment listed under Cavia porcellus [2] and 4.41 in the experiment filed under Cavia porcellus [3].

With `CNCC(O)c1cc(O)ccc1F` (racemic), the negative-log Ki (pKi) in experiment [5] is 5.68; in experiment [4] it was 5.89. In the experiment filed under Cavia porcellus [1], this compound yielded a Control of 162%. In experiment [6], this compound yielded a Ki of 0.23 µM. Moreover, the figures for the pEC50 in the experiment filed under Cavia porcellus [2] and in the experiment filed under Cavia porcellus [3] were 5.40 and 4.96, respectively.

In the case of `CNCC(O)c1cccc(O)c1F` (racemic), the negative-log Ki (pKi) in experiment [5] is 4.77; in experiment [4] it was 5.18. In the experiment filed under Cavia porcellus [1], this compound came in with a Control of 134%. Moreover, the results for the negative-log EC50 (pEC50) in the experiment listed under Cavia porcellus [2] and in the experiment filed under Cavia porcellus [3] were 4.40 and 3.98, respectively. The compound also displayed a Ki in experiment [7] of 1.2 µM.
